Assay outcomes deposited in PubChem BioAssay by several laboratories.
FAS-TE inh = FAS thioesterase (human) inhibition | recombinant FAS-TE, OMFH fluorogenic substrate, fluorescence endpoint | inhibition, % at 15 µM | hit rate 0.67% among 360,000 | AID 602261;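 active = compounds whose normalised, plate-corrected inhibition of enzyme fluorescence in the single-dose primary screen is 50% or more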
JMJD2C inh = blocks human GASC-1 demethylase activity. Q9H3R0. GST-JMJD2C(1-420) H3K9me3 demethylation, DELFIA europium. inhibition, % at 2.35 µM. hit rate 0.069% among 330,000. AID 2099;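 active = more than half of a compound's replicate wells show inhibition beyond 50%, single wells judged on their own value; inconclusive = some, but no more than half, of replicates pass 50% inhibition; inactive = no replicate passes 50% inhibition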;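 also: signal counts dimethyl H3K9 product captured on neutravidin plate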
Arr AP2 block = blocks beta-arrestin peptide binding to AP2 adaptin | FITC-arrestin peptide / GST-AP2 beads, flow cytometry; AP2 beta2 appendage carries R879A mutation | inhibition, % at 10 µM | hit rate 0.31% among 340,000;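 active = inhibition above a set limit, near 3 SD of compounds lacking own fluorescence, cut at about 54% in these data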
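Assay system: GST-AP2 R879A bound to glutathione beads, E. coli-expressed; Medium: PBS with 0.05% Tween 20 and 0.1% BSA; Also added: fluorescein-tagged arrestin peptide at 50 nM final; Timing: 12 min plus 1 h, RT; Measured by: flow cytometry, FL1 (488/535 nm); Evaluation: percent drop in bead-associated FITC signal.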
SENP1 FRET inh = blocks the human SENP1 SUMO protease catalytic domain | inhibition, % at 10 µM | hit rate 0.21% among 360,000 | recombinant SENP1 catalytic domain, CyPet-SUMO1-YPet FRET cleavage;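 active = inhibition at least 30% at 10 µM, raw YFP signal under a set limit, fluorescence ratio 0.5 to 1.5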
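Test system: hSENP1 catalytic domain, recombinant; Amount: 20 pM final SENP1 enzyme; Medium: Tris pH 8 buffer plus EDTA, NaCl, BME, BSA, NP40, catalase; Schedule: 50 min enzyme reaction, room temperature, light-protected; Technique: FRET fluorescence in CFP and YFP emission channels; Controls: no-enzyme wells low, DMSO-plus-enzyme wells high control.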
Arr AP2 CP1 = blocks beta-arrestin peptide binding to human AP2. shares compounds with Arr AP2 block. hit rate 2% among 1,300. GST-AP2 beads, FITC arrestin peptide binding, flow cytometry; GST-fused beta2-adaptin appendage, R879A mutant. AID 504908. inhibition, % at 10 µM;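 active = inhibition above a set limit, roughly 3 SD of non-fluorescent compound noise, cut at about 38% in these data; inactive = inhibition at or below that limit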;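 also: loss of bead fluorescence from 50 nM FITC arrestin peptide bound to appendage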
Target sequence (P63010 whole entry, looked up, the tested form may be a part, one chain of several): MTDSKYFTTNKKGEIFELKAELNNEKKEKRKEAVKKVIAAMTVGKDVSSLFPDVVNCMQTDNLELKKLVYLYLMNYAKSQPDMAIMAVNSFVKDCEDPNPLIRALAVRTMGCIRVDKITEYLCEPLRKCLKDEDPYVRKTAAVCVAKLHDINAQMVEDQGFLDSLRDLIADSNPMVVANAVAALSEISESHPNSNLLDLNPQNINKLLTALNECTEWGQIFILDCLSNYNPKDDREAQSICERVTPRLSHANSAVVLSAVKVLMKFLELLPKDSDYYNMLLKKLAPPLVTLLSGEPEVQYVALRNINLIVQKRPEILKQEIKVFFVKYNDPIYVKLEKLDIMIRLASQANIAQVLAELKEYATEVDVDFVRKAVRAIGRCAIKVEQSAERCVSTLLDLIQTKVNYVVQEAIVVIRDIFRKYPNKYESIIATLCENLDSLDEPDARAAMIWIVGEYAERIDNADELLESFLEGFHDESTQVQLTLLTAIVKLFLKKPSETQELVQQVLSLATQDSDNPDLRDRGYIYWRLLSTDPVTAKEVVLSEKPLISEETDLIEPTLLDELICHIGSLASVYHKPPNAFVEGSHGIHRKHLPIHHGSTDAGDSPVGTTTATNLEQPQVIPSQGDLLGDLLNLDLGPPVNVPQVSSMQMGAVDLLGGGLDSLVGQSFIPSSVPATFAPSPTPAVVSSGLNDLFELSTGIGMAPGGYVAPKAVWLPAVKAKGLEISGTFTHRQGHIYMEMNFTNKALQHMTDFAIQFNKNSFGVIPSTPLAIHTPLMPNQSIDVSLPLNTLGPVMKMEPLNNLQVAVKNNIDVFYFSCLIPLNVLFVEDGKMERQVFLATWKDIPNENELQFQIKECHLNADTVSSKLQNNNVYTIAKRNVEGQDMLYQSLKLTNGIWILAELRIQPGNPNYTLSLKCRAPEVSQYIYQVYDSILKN
GST-FITC bead = GST-GSH bead binding interference, counter-screen. shares compounds with Arr AP2 block. hit rate 2% among 1,300. inhibition, % at 10 µM. GST-fluorescein binding to GSH beads, fluorescence;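 active = inhibition above 50%, about 3 SD of the inhibition seen with non-fluorescent compounds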;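 also: fluorescein maleimide labelled GST captured on 4 micron glutathione beads; higher means more loss of bead fluorescence from quenching or blocked binding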
Hits are given with their value. This is a sample that favours compounds with a hit; in the whole collection about 1.1% have one here.

Results for C[C@@H]1NC(=O)[C@@]2(C)[C@@H](c3ccccc3)[C@H]3COc4ccc(Cl)cc4[C@@H]3N2C1=O ?
FAS-TE inh: inactive; JMJD2C inh: inactive; Arr AP2 block: inactive; SENP1 FRET inh: inactive

Results for CCOC(=O)C1=C(COC(=O)CCOc2ccc(C)cc2)NC(=O)NC1C (stereo not given) ?
FAS-TE inh: inactive; JMJD2C inh: inactive; Arr AP2 block: inactive; SENP1 FRET inh: inactive; Arr AP2 CP1: inactive; GST-FITC bead: inactive

Results for COC(=O)c1nc(-c2ccccc2)oc1N(C)C ?
FAS-TE inh: inactive; JMJD2C inh: inactive; Arr AP2 block: inactive; SENP1 FRET inh: inactive

What do the screens show for `C1CCN(c2nc(N3CCCCC3)nc(N3CCNCC3)n2)CC1`?
FAS-TE inh: inactive; JMJD2C inh: inactive; Arr AP2 block: 100.9; SENP1 FRET inh: inactive; Arr AP2 CP1: inactive; GST-FITC bead: inactive

How did NC(=O)CC1C(=O)N(c2ccccc2)C(=S)N1NC(=O)c1ccc(Br)cc1 (stereo not given) do in these assays?
FAS-TE inh: inactive; JMJD2C inh: inactive; Arr AP2 block: inactive; SENP1 FRET inh: inactive

Results for COc1cccc(C(=O)OCC(=O)Nc2cc(C)on2)c1OC ?
FAS-TE inh: inactive; JMJD2C inh: inactive; Arr AP2 block: inactive; SENP1 FRET inh: inactive

How did CCOC(=O)CSC1=N/C(=C\c2cccnc2)C(=O)N1c1ccc(OC)cc1 do in these assays?
FAS-TE inh: inactive; JMJD2C inh: inactive; Arr AP2 block: 105.5; SENP1 FRET inh: inactive; Arr AP2 CP1: inactive; GST-FITC bead: inactive

What do the screens show for `Cc1ccc(C2CC(c3cccs3)=NN2C(=O)CSc2nc3ccccc3o2)cc1` (stereo not given)?
FAS-TE inh: inactive; JMJD2C inh: inactive; Arr AP2 block: 61.6; SENP1 FRET inh: inactive; Arr AP2 CP1: inactive; GST-FITC bead: inactive

What do the screens show for `CCOc1ccc(N2CC(O)=C(c3nc4ccccc4c(=O)[nH]3)C2=N)cc1`?
FAS-TE inh: inactive; JMJD2C inh: inactive; Arr AP2 block: inactive; SENP1 FRET inh: inactive

How did Cn1c(N)c(C(=O)COC(=O)c2ccccn2)c(=O)n(C)c1=O do in these assays?
FAS-TE inh: inactive; JMJD2C inh: inactive; Arr AP2 block: inactive; SENP1 FRET inh: inactive; Arr AP2 CP1: inactive; GST-FITC bead: inactive

What do the screens show for `COc1ccc(C(=O)NN2CCOCC2)cc1`?
FAS-TE inh: inactive; JMJD2C inh: inactive; Arr AP2 block: inactive; SENP1 FRET inh: inactive

How did C=CCn1c(O)c(N=O)c2ccccc21 do in these assays?
FAS-TE inh: inactive; JMJD2C inh: inactive; Arr AP2 block: inactive; SENP1 FRET inh: inactive

Results for CN(C)N1C(N)=C(C#N)C(c2ccccc2)C2=C1CC(C)(C)CC2=O (stereo not given) ?
FAS-TE inh: inactive; JMJD2C inh: inactive; Arr AP2 block: inactive; SENP1 FRET inh: inactive

Results for O=C(CCC1N=C2c3ccccc3N=C(SCC(=O)NCc3ccco3)N2C1=O)NCc1ccco1 (stereo not given) ?
FAS-TE inh: inactive; JMJD2C inh: inactive; Arr AP2 block: inactive; SENP1 FRET inh: inactive

How did N#Cc1cccc(C(=O)OCc2cccc(S(=O)(=O)N3CCOCC3)c2)c1 do in these assays?
FAS-TE inh: inactive; Arr AP2 block: inactive; SENP1 FRET inh: inactive

How did CN(C)S(=O)(=O)n1cc(/C=C(\NC(=O)c2ccccc2)C(=O)N2CCOCC2)c2ccccc21 do in these assays?
FAS-TE inh: inactive; JMJD2C inh: inactive; Arr AP2 block: inactive; SENP1 FRET inh: inactive

Results for CN(Cc1ccccc1)C(=O)c1cccc(NC(=O)Cc2ccc(NC(=O)C3CCN(S(=O)(=O)c4cccc([N+](=O)[O-])c4)CC3)cc2)c1 ?
FAS-TE inh: inactive; Arr AP2 block: inactive; SENP1 FRET inh: inactive

What do the screens show for `COc1ccc(NC(=S)N2C3CCC2CC(NC(=O)NC24CC5CC(CC(C5)C2)C4)C3)c(OC)c1` (stereo not given)?
FAS-TE inh: inactive; JMJD2C inh: inactive; Arr AP2 block: inactive; SENP1 FRET inh: inactive

What do the screens show for `Cc1ccc(NC(=O)Cn2c3ccc(F)cc3c3nc4n(c(=O)c32)CCS4)cc1F`?
FAS-TE inh: inactive; JMJD2C inh: inactive; Arr AP2 block: inactive; SENP1 FRET inh: inactive

How did COc1ccc(C(=O)c2c3ccc(C(F)(F)F)cc3[n+]([O-])n2CCCN)cc1 do in these assays?
FAS-TE inh: inactive; JMJD2C inh: inactive; Arr AP2 block: inactive; SENP1 FRET inh: inactive

How did COC(=O)c1nc(-c2ccc(C)cc2)oc1N(C)C do in these assays?
FAS-TE inh: inactive; JMJD2C inh: inactive; Arr AP2 block: 58.6; SENP1 FRET inh: inactive; Arr AP2 CP1: inactive; GST-FITC bead: inactive

What do the screens show for `COc1ccc(S(=O)(=O)N2CCN(c3ccc(F)cc3)CC2)cc1OC`?
FAS-TE inh: inactive; JMJD2C inh: inactive; Arr AP2 block: inactive; SENP1 FRET inh: inactive

Results for C[C@]12C(=O)N(c3cccc(F)c3)C(=O)N1[C@@H]1c3ccccc3OC[C@@H]1[C@H]2c1ccccc1 ?
FAS-TE inh: inactive; JMJD2C inh: inactive; Arr AP2 block: inactive; SENP1 FRET inh: inactive

How did CC(=O)Nc1ccc(S(=O)(=O)NC(C)CCc2ccccc2)cc1 (stereo not given) do in these assays?
FAS-TE inh: inactive; JMJD2C inh: inactive; Arr AP2 block: inactive; SENP1 FRET inh: inactive

How did COc1ccc(C(=O)N(C)Cc2ccc(C)o2)cc1OC1CCN(C(C)=O)CC1 do in these assays?
FAS-TE inh: inactive; JMJD2C inh: inactive; Arr AP2 block: 61.1; SENP1 FRET inh: inactive; Arr AP2 CP1: inactive; GST-FITC bead: inactive

What do the screens show for `CCOc1ccc(Cc2noc3c2C(=O)CC(C)(C)C3)cc1OCC`?
FAS-TE inh: inactive; JMJD2C inh: inactive; Arr AP2 block: 56.9; SENP1 FRET inh: inactive; Arr AP2 CP1: inactive; GST-FITC bead: inactive

Results for CCOc1ccc(NC(=O)Nc2nnc(CC)s2)cc1 ?
FAS-TE inh: inactive; JMJD2C inh: inactive; Arr AP2 block: inactive; SENP1 FRET inh: inactive

Results for CCCc1cc(=O)oc2c(C)c(OCc3nn[nH]n3)ccc12 ?
FAS-TE inh: inactive; JMJD2C inh: inactive; Arr AP2 block: inactive; SENP1 FRET inh: inactive

Results for COc1ccc(NS(=O)(=O)c2ccc(Br)cc2)cn1 ?
FAS-TE inh: inactive; JMJD2C inh: inactive; Arr AP2 block: 57; SENP1 FRET inh: inactive; Arr AP2 CP1: inactive; GST-FITC bead: inactive

How did COc1ccc([C@@H]2[C@@H]3C(=O)N(C(C)(C)C)C(=O)[C@@H]3[C@]3(Cc4ccccc4)C(=O)N(c4ccc(Br)cc4)C(=O)N23)cc1 do in these assays?
FAS-TE inh: inactive; JMJD2C inh: inactive; Arr AP2 block: inactive; SENP1 FRET inh: inactive

How did COc1cc(S(=O)(=O)Nc2cccc(C)c2)ccc1N=Cc1c(C)[nH]n(-c2ccccc2)c1=O do in these assays?
JMJD2C inh: inactive

Results for CCOC(=O)C1=C(COC(=O)CCOc2ccc(OC)cc2)NC(=O)NC1C (stereo not given) ?
FAS-TE inh: inactive; JMJD2C inh: inactive; Arr AP2 block: inactive; SENP1 FRET inh: inactive; Arr AP2 CP1: inactive; GST-FITC bead: inactive
